Test results: ChEMBL document CHEMBL3098102, “1,2,3-Triazole-derived naphthalimides as a novel type of potential antimicrobial agents: synthesis, antimicrobial activity, interaction with calf thymus DNA and human serum albumin” (Bioorg Med Chem Lett, 2014)
Converted amounts (≈) assume the structure as drawn. The source made the active and inactive calls. No cut-off for these calls is given here.

What was measured:
Bacillus subtilis = test: Antimicrobial activity against Bacillus subtilis after 24 hrs by two-fold serial dilution method; type: functional
Method in brief: (§1)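 MIC read by broth microdilution in microdilution plates.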

Micrococcus luteus = test: Antimicrobial activity against Micrococcus luteus ATCC 4698 after 24 hrs by two-fold serial dilution method; type: functional; conditions: ATCC 4698, 24 h
[1] = Antimicrobial activity against Bacillus proteus after 24 hrs by two-fold serial dilution method; type: functional; method in brief: as §1
Escherichia coli [2] = test: Antimicrobial activity against Escherichia coli DH52 after 24 hrs by two-fold serial dilution method; type: functional; conditions: DH52, 24 h
Shigella dysenteriae = test: Antimicrobial activity against Shigella dysenteriae after 24 hrs by two-fold serial dilution method; type: functional
Aspergillus flavus [3] = test: Antimicrobial activity against Aspergillus flavus after 24 hrs by two-fold serial dilution method; type: functional; method in brief: as §1
Aspergillus flavus [4] = test: Ratio of fluconazole MIC to compound MIC for Aspergillus flavus after 24 hrs by two-fold serial dilution method; type: functional
Staphylococcus aureus [5] = test: Antimicrobial activity against methicillin-resistant Staphylococcus aureus N315 after 24 hrs by two-fold serial dilution method; type: functional; conditions: N315, 24 h
Pseudomonas aeruginosa = test: Antimicrobial activity against Pseudomonas aeruginosa after 24 hrs by two-fold serial dilution method; type: functional; method in brief: as §1
Saccharomyces cerevisiae = test: Antimicrobial activity against Saccharomyces cerevisiae by two-fold serial dilution method; type: functional; method in brief: as §1
Candida albicans = test: Antimicrobial activity against Candida albicans after 24 hrs by two-fold serial dilution method; type: functional; method in brief: as §1
Staphylococcus aureus [6] = test: Antimicrobial activity against Staphylococcus aureus ATCC 25923 after 24 hrs by two-fold serial dilution method; type: functional; conditions: ATCC 25923, 24 h
DNA [7] = test: Competitive binding affinity to calf thymus DNA at 0.25 to 2 x 10^-5 mol/L by UV spectroscopy in presence of neutral red; type: nucleic-acid assay; conditions: Bos taurus
DNA [8] = test: Binding affinity to calf thymus DNA by UV-vis spectroscopy; type: nucleic-acid assay; conditions: Bos taurus
Method in brief: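 UV-vis absorption spectra of calf thymus DNA recorded with increasing concentrations of test compound. The DNA band at 260 nm was monitored for changes in intensity and wavelength.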

Escherichia coli [9] = test: Ratio of chloromycin MIC to compound MIC for Escherichia coli DH52 after 24 hrs by two-fold serial dilution method; type: functional

CCCCCCCCn1cc(CN(Cc2cn(CCCCCCCC)nn2)N2C(=O)c3cccc4c(Br)ccc(c34)C2=O)nn1 gave an MIC (Bacillus subtilis) of over 512 µg/mL, an MIC (Micrococcus luteus) of over 512 µg/mL and an MIC [1] of over 512 µg/mL. For the same compound, the MIC (Escherichia coli [2]) was 512 µg/mL (≈ 756 µM), the MIC (Shigella dysenteriae) was over 512 µg/mL and the MIC (Aspergillus flavus [3]) was 16 µg/mL (≈ 23.6 µM). For the same compound, the Ratio (Aspergillus flavus [4]) was 16, the MIC (Staphylococcus aureus [5]) was over 512 µg/mL and the MIC (Pseudomonas aeruginosa) was 512 µg/mL (≈ 756 µM). It also gave an MIC (Saccharomyces cerevisiae) of over 512 µg/mL, an MIC (Candida albicans) of over 512 µg/mL and an MIC (Staphylococcus aureus [6]) of over 512 µg/mL.

In the case of CCCCCCCCn1cc(CN(Cc2cn(CCCCCCCC)nn2)N2C(=O)c3cccc4c(Br)ccc(c34)C2=O)nn1.Cl.Cl, the MIC (Bacillus subtilis) is reported as over 512 µg/mL, the MIC (Micrococcus luteus) is reported as over 512 µg/mL and the MIC [1] is reported as 512 µg/mL. For the same compound, the MIC (Escherichia coli [2]) was 512 µg/mL, the MIC (Shigella dysenteriae) was over 512 µg/mL and the MIC (Aspergillus flavus [3]) was 16 µg/mL. For the same compound, the Ratio (Aspergillus flavus [4]) was 16, the MIC (Staphylococcus aureus [5]) was over 512 µg/mL and the MIC (Pseudomonas aeruginosa) was 512 µg/mL. It also gave an MIC (Saccharomyces cerevisiae) of over 512 µg/mL, an MIC (Candida albicans) of over 512 µg/mL and an MIC (Staphylococcus aureus [6]) of over 512 µg/mL.

For O=C1c2cccc3c(Br)ccc(c23)C(=O)N1N(Cc1cn(Cc2ccc(Cl)c(Cl)c2)nn1)Cc1cn(Cc2ccc(Cl)c(Cl)c2)nn1, the Activity (DNA [7]) was “Active” and the K (DNA [8]) was 2.34 ×10⁴ L/mol.

Work on O=C1c2cccc3c(Br)ccc(c23)C(=O)N1N(Cc1cn(Cc2ccccc2Cl)nn1)Cc1cn(Cc2ccccc2Cl)nn1 yielded an MIC (Bacillus subtilis) of over 512 µg/mL, an MIC (Micrococcus luteus) of 128 µg/mL (≈ 182 µM) and a Ratio (Escherichia coli [9]) of 2. It also gave an MIC [1] of over 512 µg/mL, an MIC (Escherichia coli [2]) of 4 µg/mL (≈ 5.69 µM) and an MIC (Shigella dysenteriae) of over 512 µg/mL. It also gave an MIC (Aspergillus flavus [3]) of over 512 µg/mL, an MIC (Staphylococcus aureus [5]) of 512 µg/mL (≈ 729 µM) and an MIC (Pseudomonas aeruginosa) of over 512 µg/mL. For the same compound, the MIC (Saccharomyces cerevisiae) was over 512 µg/mL, the MIC (Candida albicans) was 64 µg/mL (≈ 91.1 µM) and the MIC (Staphylococcus aureus [6]) was over 512 µg/mL.
